The source made the active and inactive calls. No cut-off for these calls is given here.

For test [1], the system named is Trypanosoma brucei. The test is described as follows: Activity against Trypanosoma brucei GVR35 in infected NMRI mouse at 40 mg/kg, ip. In kind it is functional, organism-based. Further details: dose 40 mg/kg.
A further test has as its system Nucleic Acid. Briefly: Binding affinity to Trypanosoma brucei rhodesiense DNA. In kind it is nucleic-acid assay.
For test [2], the system named is Trypanosoma brucei brucei. The test is described as follows: Activity against Trypanosoma brucei brucei STIB795 in infected NMRI mouse at 10 mg/kg, ip. In kind it is functional, organism-based. Further details: dose 10 mg/kg. The method, boiled down:
(§1)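 Mice infected ip with 1 × 10^5 (STIB 795) or 2 × 10^4 (STIB 900) bloodstream forms, in groups of four. Dosed ip once daily on days 3–6, with an untreated control group. Parasitemia checked every second day to day 14, then twice weekly to day 60. Deaths recorded for mean survival time. Cured means surviving and aparasitemic at 60 days.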

Test [3] concerns Trypanosoma brucei brucei. Briefly: Activity against Trypanosoma brucei brucei STIB795 in infected NMRI mouse at 20 mg/kg, ip. In kind it is functional, organism-based. On the set-up: dose 20 mg/kg. The method, boiled down:
as §1

In test [4] the test system is Trypanosoma brucei rhodesiense. Briefly: Activity against Trypanosoma brucei rhodesiense STIB900 in infected NMRI mouse at 20 mg/kg, ip. In kind it is functional, organism-based. Further details: dose 20 mg/kg. In outline:
as §1

Test [5] concerns Trypanosoma brucei. The test is described as follows: Activity against Trypanosoma brucei GVR35 in infected NMRI mouse at 20 mg/kg, ip. In kind it is functional, organism-based. Further details: dose 20 mg/kg.
Test [6] concerns Trypanosoma brucei brucei. The test is described as follows: Antitrypanosomal activity against trypomastigotes of AT1 wild type Trypanosoma brucei brucei 427. In kind it is functional, organism-based.
Test [7] concerns Trypanosoma brucei brucei. The test is described as follows: Antitrypanosomal activity against trypomastigotes of AT1 knockout Trypanosoma brucei brucei 427. In kind it is functional, organism-based.

As for `N=C(N)c1ccc(/N=N/Nc2ccc(C(=N)N)cc2)cc1`, the result with Trypanosoma brucei [1] was inactive.
As to `N=C(N)Nc1ccc(N2CCN(c3ccc(NC(=N)N)cc3)CC2)cc1`, the result in the test with Nucleic Acid was Active.
With `N=C(N)Nc1ccc(CCCCCCCCc2ccc(NC(=N)N)cc2)cc1`, the outcome in test [2] was inactive.
`c1cc(NC2=NCCN2)ccc1Cc1ccc(NC2=NCCN2)cc1`: the result in the test with Nucleic Acid was Active.
Still for that read-out and setting: with `N=C(N)Nc1ccc(C(=O)c2ccc(NC(=N)N)cc2)cc1` the entry was “Active”.
As for `c1cc(N2CCN(c3ccc(NC4=NCCN4)cc3)CC2)ccc1NC1=NCCN1`, the result in the test with Nucleic Acid was Active. Further, the Activity result in test [3] was “Toxic”.
Consider `N=C(N)Nc1ccc(S(=O)(=O)c2ccc(NC(=N)N)cc2)cc1`, for which the outcome with Nucleic Acid was inactive.
Same read-out and setting: with `O=S(=O)(c1ccc(NC2=NCCN2)cc1)c1ccc(NC2=NCCN2)cc1` the entry was “inactive”; with `N=C(N)c1ccc(OCCCCCOc2ccc(C(=N)N)cc2)cc1`, “Active”.
With `c1cc(Nc2ccc(NC3=NCCN3)cc2)ccc1NC1=NCCN1`, the result (in the test with Nucleic Acid; in test [3]; in test [4]) was Active. Also, the outcome in the test with Trypanosoma brucei [5] was inactive. Besides, the IC50 (commonly the concentration that gives 50% inhibition) was determined as 63.7 nM in test [6] and 162 nM in test [7].
Take `N=C(N)Nc1ccc(Cc2ccc(NC(=N)N)cc2)cc1`: the result in the test with Nucleic Acid was Active.
As to `CC(C)(C)OC(=O)N1CC[N+](C(=O)OC(C)(C)C)=C1Nc1ccc(Nc2ccc(NC3=[N+](C(=O)OC(C)(C)C)CCN3C(=O)OC(C)(C)C)cc2)cc1`, the result in test [3] was inactive.
For the compound `N=C(N)Nc1ccc(Nc2ccc(NC(=N)N)cc2)cc1`, the outcome (with Nucleic Acid; in test [3]) was Active. The values for the IC50 in test [6] and in test [7] were 3 nM and 2.2 nM, respectively.

The record behind these values is ChEMBL document CHEMBL1148654, “DNA binding affinity of bisguanidine and bis(2-aminoimidazoline) derivatives with in vivo antitrypanosomal activity” (J Med Chem, 2006).
